ChEMBL document CHEMBL1123924, “Structure-activity studies of antagonists of luteinizing hormone-releasing hormone with emphasis on the amino-terminal region” (1987)
Non-standard residues stand in square brackets, D forms with d. Residues, ends and D or L forms follow the SMILES beside them. d(hArg(Et2)) = CCN=C(NCC)NCCCC[C@@H](N)C(=O)O; dPhe(4-Cl) = N[C@H](Cc1ccc(Cl)cc1)C(=O)O; d2Nal = N[C@H](Cc1ccc2ccccc2c1)C(=O)O

Assays:
Assay type in all cases: functional
Rattus norvegicus [1] = organism: Rattus norvegicus; experiment: Antiovulatory activity was expressed as the percentage of 9 rats blocked at a dose 3 ug.
Summary of the method: (§1)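 Sprague-Dawley rats given peptide by subcutaneous injection at noon on the day of proestrus, in 40% propane-1,2-diol–0.9% saline vehicle. Oviducts examined for ova the following day.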

Rattus norvegicus [2] = organism: Rattus norvegicus; experiment: Antiovulatory activity was expressed as the percentage of 10 rats blocked at a dose 0.5 ug.; summary of the method: as §1
Rattus norvegicus [3] = organism: Rattus norvegicus; experiment: Antiovulatory activity was expressed as the percentage of 9 rats blocked at a dose 7.5 ug.; summary of the method: as §1
Rattus norvegicus [4] = organism: Rattus norvegicus; experiment: Antiovulatory activity was expressed as the percentage of 8 rats blocked at a dose 3 ug.; summary of the method: as §1
Rattus norvegicus [5] = organism: Rattus norvegicus; experiment: Antiovulatory activity was expressed as the percentage of 10 rats blocked at a dose 1 ug.; summary of the method: as §1
Rattus norvegicus [6] = organism: Rattus norvegicus; experiment: Antiovulatory activity was expressed as the percentage of 10 rats blocked at a dose 3 ug.; summary of the method: as §1
Rattus norvegicus [7] = organism: Rattus norvegicus; experiment: Antiovulatory activity was expressed as the percentage of 9 rats blocked at a dose 1 ug.; summary of the method: as §1
Rattus norvegicus [8] = organism: Rattus norvegicus; experiment: Antiovulatory activity was expressed as the percentage of 8 rats blocked at a dose 7.5 ug.; summary of the method: as §1
Rattus norvegicus [9] = organism: Rattus norvegicus; experiment: Antiovulatory activity was expressed as the percentage of 8 rats blocked at a dose 1 ug.; summary of the method: as §1
Rattus norvegicus [10] = organism: Rattus norvegicus; experiment: Antiovulatory activity was expressed as the percentage of 16 rats blocked at a dose 1 ug.; summary of the method: as §1
Rattus norvegicus [11] = organism: Rattus norvegicus; experiment: Antiovulatory activity was expressed as the percentage of 7 rats blocked at a dose 3 ug.; summary of the method: as §1

`CC(=O)N[C@H](Cc1ccc2ccccc2c1)C(=O)N[C@H](Cc1ccc2ccccc2c1)C(=O)N[C@H](Cc1ccc2ccccc2c1)C(=O)N[C@@H](CO)C(=O)N[C@@H](Cc1ccc(O)cc1)C(=O)N[C@H](CCCN=C(N)N)C(=O)N[C@@H](Cc1ccccc1)C(=O)N[C@@H](CCCN=C(N)N)C(=O)N1CCC[C@H]1C(=O)N[C@H](C)C(N)=O` was tested, and the Antiovulatory activity (Rattus norvegicus [1]) was 15%.
`CC(=O)N[C@H](Cc1ccc2ccccc2c1)C(=O)N[C@H](Cc1ccccc1)C(=O)N[C@H](Cc1ccccc1)C(=O)N[C@@H](CO)C(=O)N[C@@H](Cc1ccc(O)cc1)C(=O)N[C@H](CCCN=C(N)N)C(=O)N[C@@H](CC1CCCCC1)C(=O)N[C@@H](CCCN=C(N)N)C(=O)N1CCC[C@H]1C(=O)N[C@H](C)C(N)=O` gave an Antiovulatory activity (Rattus norvegicus [2]) of 80%.
`CC(=O)N[C@H](Cc1ccc2ccccc2c1)C(=O)N[C@H](Cc1ccc2ccccc2c1)C(=O)N[C@H](Cc1c(F)c(F)c(F)c(F)c1F)C(=O)N[C@@H](CO)C(=O)N[C@@H](Cc1ccc(O)cc1)C(=O)N[C@H](CCCN=C(N)N)C(=O)N[C@@H](Cc1ccccc1)C(=O)N[C@@H](CCCN=C(N)N)C(=O)N1CCC[C@H]1C(=O)N[C@H](C)C(N)=O` was tested, and the Antiovulatory activity (Rattus norvegicus [3]) was 0%.
In the case of `CC(=O)N[C@H](Cc1ccccc1)C(=O)N[C@H](Cc1ccccc1)C(=O)N[C@H](Cc1ccccc1)C(=O)N[C@@H](CO)C(=O)N[C@@H](Cc1ccc(O)cc1)C(=O)N[C@H](CCCN=C(N)N)C(=O)N[C@@H](Cc1ccccc1)C(=O)N[C@@H](CCCN=C(N)N)C(=O)N1CCC[C@H]1C(=O)N[C@H](C)C(N)=O`, the Antiovulatory activity (Rattus norvegicus [4]) is reported as 0%.
In the case of `CC(=O)N[C@H](Cc1ccc(Cl)cc1)C(=O)N[C@H](Cc1ccc(Cl)cc1)C(=O)N[C@H](Cc1c[nH]c2ccccc12)C(=O)N[C@@H](CO)C(=O)N[C@@H](Cc1ccc(O)cc1)C(=O)N[C@H](CCCN=C(N)N)C(=O)N[C@@H](Cc1ccccc1)C(=O)N[C@@H](CCCN=C(N)N)C(=O)N1CCC[C@H]1C(=O)N[C@H](C)C(N)=O` (HELM PEPTIDE1{[ac].[O=C([C@@H](Cc1ccc(Cl)cc1)N[*:1])[*:2]].[O=C([C@@H](Cc1ccc(Cl)cc1)N[*:1])[*:2]].[dW].S.Y.[dR].F.R.P.[dA].[am]}$$$$V2.0), the Antiovulatory activity (Rattus norvegicus [5]) is reported as 70% and the Antiovulatory activity (Rattus norvegicus [6]) is reported as 100%.
In the case of `CC(=O)N[C@H](Cc1ccc(Cl)cc1)C(=O)N[C@H](Cc1ccccc1)C(=O)N[C@H](Cc1ccccc1)C(=O)N[C@@H](CO)C(=O)N[C@@H](Cc1ccc(O)cc1)C(=O)N[C@H](CCCN=C(N)N)C(=O)N[C@@H](Cc1ccccc1)C(=O)N[C@@H](CCCN=C(N)N)C(=O)N1CCC[C@H]1C(=O)N[C@H](C)C(N)=O`, the Antiovulatory activity (Rattus norvegicus [4]) is reported as 63%.
`CC(=O)N[C@H](Cc1ccc2ccccc2c1)C(=O)N[C@H](Cc1ccccc1)C(=O)N[C@H](Cc1ccc(O)cc1)C(=O)N[C@@H](CO)C(=O)N[C@@H](Cc1ccc(O)cc1)C(=O)N[C@H](CCCN=C(N)N)C(=O)N[C@@H](Cc1ccccc1)C(=O)N[C@@H](CCCN=C(N)N)C(=O)N1CCC[C@H]1C(=O)N[C@H](C)C(N)=O` gave an Antiovulatory activity (Rattus norvegicus [7]) of 0%.
With `CC(=O)N[C@H](Cc1ccc2ccccc2c1)C(=O)N[C@H](Cc1ccc(Cl)cc1)C(=O)N[C@H](Cc1ccccc1)C(=O)N[C@@H](CO)C(=O)N[C@@H](Cc1ccc(O)cc1)C(=O)N[C@H](CCCN=C(N)N)C(=O)N[C@@H](Cc1ccccc1)C(=O)N[C@@H](CCCN=C(N)N)C(=O)N1CCC[C@H]1C(=O)N[C@H](C)C(N)=O` the Antiovulatory activity (Rattus norvegicus [2]) was 10% and the Antiovulatory activity (Rattus norvegicus [7]) was 56%.
`CC(=O)N[C@H](Cc1ccc2ccccc2c1)C(=O)N[C@H](Cc1ccc2ccccc2c1)C(=O)N[C@H](Cc1c[nH]cn1)C(=O)N[C@@H](CO)C(=O)N[C@@H](Cc1ccc(O)cc1)C(=O)N[C@H](CCCN=C(N)N)C(=O)N[C@@H](Cc1ccccc1)C(=O)N[C@@H](CCCN=C(N)N)C(=O)N1CCC[C@H]1C(=O)N[C@H](C)C(N)=O` showed an Antiovulatory activity (Rattus norvegicus [6]) of 0%.
Compound `CC(=O)N[C@H](Cc1ccc(Cl)cc1)C(=O)N[C@H](Cc1ccc(Cl)cc1)C(=O)N[C@H](Cc1c[nH]c2ccccc12)C(=O)N[C@@H](CO)C(=O)N[C@@H](Cc1ccc(O)cc1)C(=O)N[C@H](Cc1ccccc1)C(=O)N[C@@H](Cc1ccccc1)C(=O)N[C@@H](CCCN=C(N)N)C(=O)N1CCC[C@H]1C(=O)N[C@H](C)C(N)=O` has an Antiovulatory activity (Rattus norvegicus [8]) of 8%.
`CC(=O)N[C@H](Cc1ccc2ccccc2c1)C(=O)N[C@H](Cc1ccc2ccccc2c1)C(=O)N[C@H](Cc1ccccc1)C(=O)N[C@@H](CO)C(=O)N[C@@H](Cc1ccc(O)cc1)C(=O)N[C@H](CCCN=C(N)N)C(=O)N[C@@H](Cc1ccccc1)C(=O)N[C@@H](CCCN=C(N)N)C(=O)N1CCC[C@H]1C(=O)N[C@H](C)C(N)=O` gave an Antiovulatory activity (Rattus norvegicus [6]) of 100%.
For `CC(=O)N[C@H](Cc1ccc2ccccc2c1)C(=O)N[C@H](Cc1ccc(Cl)cc1)C(=O)N[C@H](Cc1ccc(Cl)cc1)C(=O)N[C@@H](CO)C(=O)N[C@@H](Cc1ccc(O)cc1)C(=O)N[C@H](CCCN=C(N)N)C(=O)N[C@@H](Cc1ccccc1)C(=O)N[C@@H](CCCN=C(N)N)C(=O)N1CCC[C@H]1C(=O)N[C@H](C)C(N)=O`, the Antiovulatory activity (Rattus norvegicus [4]) was 63% and the Antiovulatory activity (Rattus norvegicus [9]) was 0%.
Compound `CC(=O)N[C@H](Cc1ccc(Cl)cc1)C(=O)N[C@H](Cc1ccc(Cl)cc1)C(=O)N[C@H](Cc1c[nH]c2ccccc12)C(=O)N[C@@H](CO)C(=O)N[C@@H](Cc1ccc(O)cc1)C(=O)N[C@H](Cc1ccc2ccccc2c1)C(=O)N[C@@H](Cc1ccccc1)C(=O)N[C@@H](CCCN=C(N)N)C(=O)N1CCC[C@H]1C(=O)N[C@H](C)C(N)=O` has an Antiovulatory activity (Rattus norvegicus [8]) of 0%.
Compound `CCNC(=NCCCC[C@@H](NC(=O)[C@H](Cc1ccc(O)cc1)NC(=O)[C@H](CO)NC(=O)[C@@H](Cc1c[nH]c2ccccc12)NC(=O)[C@@H](Cc1ccc(Cl)cc1)NC(=O)[C@@H](Cc1ccc2ccccc2c1)NC(C)=O)C(=O)N[C@@H](Cc1ccccc1)C(=O)N[C@@H](CCCN=C(N)N)C(=O)N1CCC[C@H]1C(=O)N[C@H](C)C(N)=O)NCC` (Ac-[d2Nal][dPhe(4-Cl)][dW]SY[d(hArg(Et2))]FRP[dA]-NH2) has an Antiovulatory activity (Rattus norvegicus [9]) of 63%.
With `CC(=O)N[C@H](Cc1ccc2ccccc2c1)C(=O)N[C@H](Cc1ccc(O)cc1)C(=O)N[C@H](Cc1ccccc1)C(=O)N[C@@H](CO)C(=O)N[C@@H](Cc1ccc(O)cc1)C(=O)N[C@H](CCCN=C(N)N)C(=O)N[C@@H](Cc1ccccc1)C(=O)N[C@@H](CCCN=C(N)N)C(=O)N1CCC[C@H]1C(=O)N[C@H](C)C(N)=O` the Antiovulatory activity (Rattus norvegicus [10]) was 0% and the Antiovulatory activity (Rattus norvegicus [11]) was 14%.
For `CC(=O)N[C@H](Cc1ccc2ccccc2c1)C(=O)N[C@H](Cc1ccc(O)cc1)C(=O)N[C@H](Cc1ccc(O)cc1)C(=O)N[C@@H](CO)C(=O)N[C@@H](Cc1ccc(O)cc1)C(=O)N[C@H](CCCN=C(N)N)C(=O)N[C@@H](Cc1ccccc1)C(=O)N[C@@H](CCCN=C(N)N)C(=O)N1CCC[C@H]1C(=O)N[C@H](C)C(N)=O`, the Antiovulatory activity (Rattus norvegicus [9]) was 0%.
With `CC(=O)N[C@H](Cc1c[nH]c2ccccc12)C(=O)N[C@H](Cc1ccccc1)C(=O)N[C@H](Cc1ccccc1)C(=O)N[C@@H](CO)C(=O)N[C@@H](Cc1ccc(O)cc1)C(=O)N[C@H](CCCN=C(N)N)C(=O)N[C@@H](Cc1ccccc1)C(=O)N[C@@H](CCCN=C(N)N)C(=O)N1CCC[C@H]1C(=O)N[C@H](C)C(N)=O` the Antiovulatory activity (Rattus norvegicus [6]) was 0%.
